Only some compounds are listed: those with a hit (about 2% of all), similar ones and a draw of the others.
ATG4B inhibitor: inhibitors of human ATG4B cysteine protease | Q9Y4P1 | ATG4B cleavage of LC3-PLA2, NBD-HPC fluorescence, 1 h | inhibition, % at 8.33 µM | 0.51% of 340,000 active; in the data active = inhibition above about 40%
HKDC1 inh: blocks human hexokinase HKDC1 activity. recombinant HKDC1, G6PDH/diaphorase resazurin coupled fluorescence. 0.16% of 340,000 active. inhibition, % at 20 µM. Q2TB90. AID 493160;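 active = inhibition above about 35% when tested at 20 µM, limit read from the data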;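 also: plate controls were DMSO wells with enzyme for no effect and DMSO wells lacking enzyme for full effect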
Target sequence (Q2TB90 whole entry, looked up): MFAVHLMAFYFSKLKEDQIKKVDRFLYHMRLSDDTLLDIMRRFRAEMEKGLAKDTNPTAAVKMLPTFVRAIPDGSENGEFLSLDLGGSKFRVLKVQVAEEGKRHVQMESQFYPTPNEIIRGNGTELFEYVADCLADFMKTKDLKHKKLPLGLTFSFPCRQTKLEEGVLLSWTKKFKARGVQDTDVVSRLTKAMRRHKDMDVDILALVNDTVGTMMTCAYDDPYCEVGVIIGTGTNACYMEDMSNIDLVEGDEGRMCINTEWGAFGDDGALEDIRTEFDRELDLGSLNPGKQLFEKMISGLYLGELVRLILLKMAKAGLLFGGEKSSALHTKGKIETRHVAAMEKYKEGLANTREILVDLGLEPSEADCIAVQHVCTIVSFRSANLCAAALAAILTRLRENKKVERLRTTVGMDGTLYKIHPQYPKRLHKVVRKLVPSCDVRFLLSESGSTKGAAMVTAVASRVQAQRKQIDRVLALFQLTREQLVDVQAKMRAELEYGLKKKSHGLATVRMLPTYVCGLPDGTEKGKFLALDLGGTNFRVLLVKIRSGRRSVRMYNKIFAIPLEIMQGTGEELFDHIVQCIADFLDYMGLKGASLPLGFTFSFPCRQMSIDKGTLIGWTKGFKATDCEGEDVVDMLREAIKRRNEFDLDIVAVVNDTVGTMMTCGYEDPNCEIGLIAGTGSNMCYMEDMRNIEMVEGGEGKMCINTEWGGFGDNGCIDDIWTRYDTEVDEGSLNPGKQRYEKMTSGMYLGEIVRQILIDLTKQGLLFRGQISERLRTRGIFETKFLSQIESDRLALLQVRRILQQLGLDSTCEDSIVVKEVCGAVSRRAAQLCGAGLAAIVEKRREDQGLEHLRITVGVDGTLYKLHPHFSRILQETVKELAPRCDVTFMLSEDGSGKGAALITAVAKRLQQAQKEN
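Assay system: recombinant HKDC1 hexokinase; detection: coupled resazurin fluorescence, excitation 525 nm, emission 613 nm; benchmarks: DMSO-plus-enzyme-mix negative control, buffer-substituted positive control; compound dosing: single 20 µM dose; schedule: 90 min at room temperature in dark; also added: glucose plus 1 mM ATP as hexokinase substrates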
IMP-1 inh-1: inhibitors of Pseudomonas aeruginosa IMP-1 metallo-beta-lactamase | purified IMP-1, nitrocefin hydrolysis, epi-absorbance fluorescence | inhibition, % at 5.6 µM | 0.45% of 290,000 active | AID 1556;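 active = inhibition above the mean plus 3 SD of all compounds in the same screening run, cut at about 4.5% in these data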;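 also: 0% = IMP-1 with DMSO and 100% = DMSO wells lacking enzyme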
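system = purified recombinant IMP-1 beta-lactamase | amount = 0.2 nM IMP-1, as dispensed | medium = HEPES buffer pH 7.1 with ZnSO4 and Brij 35 | times = 25 °C, 15 min preincubation, 25 min reaction | detection = plate fluorescence quenching by hydrolysis product, ex 480/em 530 nm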
PvdQ acylase: P. aeruginosa PvdQ acylase inhibition; AID 488965; 0.063% of 340,000 active; purified PvdQ acylase, fluorescence plate reader; inhibition, % at 10 µM; in the data active = inhibition above about 30%, passing the limit was not always enough;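 also: 0% = vehicle neutral wells and 100% = reference inhibitor wells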
VIM-2 inhibitor: inhibitors of Pseudomonas aeruginosa VIM-2 metallo-beta-lactamase; purified VIM-2, nitrocefin hydrolysis, epi-absorbance fluorescence; inhibition, % at 5.6 µM; 0.89% of 290,000 active; AID 1527;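 active = inhibition above the mean of all tested compounds plus 3 SD, cutoff set per screening run, cut at about 7.5% in these data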;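 also: red hydrolysis product quenches plate fluorescence so inhibitors raise well fluorescence; 0% = enzyme with DMSO and 100% = DMSO without enzyme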
beta cell repl: MIN6 beta-cell proliferation induction. MIN6 cells proliferation, ATPlite luminescence, 48 h; cells starved in 0.2% serum; 100% = growth in 10% serum. proliferation, % at 10 µM. 0.29% of 330,000 active. AID 2380;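 active = compounds whose signal lies at least 3.5 SD above the mean of all wells on their plate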;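 also: 0% = DMSO-treated cells in low-serum medium and 100% = 10% serum control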
IMP-1 inh-2: IMP-1 inhibition, counter-screen for VIM-2 inhibitors | purified IMP-1, nitrocefin hydrolysis, epi-absorbance fluorescence | 1,300 tested, under 10 active | AID 1856 | shares compounds with VIM-2 inhibitor | inhibition, % at 5.6 µM; call rule not given here;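 also: 0% = enzyme with vehicle and 100% = vehicle without enzyme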
VIM-2 FRET ctr: VIM-2 FRET inhibition, artifact counter-screen; shares compounds with VIM-2 inhibitor; purified VIM-2, CCF2 FRET substrate hydrolysis; inhibition, % at 5.6 µM; 23% of 1,300 active; AID 1857;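 active = inhibition above the mean of all tested compounds plus 3 SD, cut at about 19% in these data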;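 also: 0% = VIM-2 plus DMSO and 100% = no enzyme wells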
TEM-1 counter: selectivity counter-screen for VIM-2 inhibitors: E. coli TEM-1 inhibitors; inhibition, % at 5.6 µM; Purified TEM-1, nitrocefin hydrolysis, epi-absorbance fluorescence; shares compounds with VIM-2 inhibitor; 3% of 1,300 active;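 active = inhibition above that campaign's mean inhibition plus 3 SD, cut at about 0.46% in these data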;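 also: 0% = TEM-1 with DMSO and 100% = TEM-1 with 100 µM potassium clavulanate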
VIM-2 confirm 2: confirmation of P. aeruginosa VIM-2 metallo-beta-lactamase inhibitors | shares compounds with VIM-2 inhibitor | purified VIM-2, nitrocefin hydrolysis, epi-absorbance | inhibition, % at 5.6 µM | 96% of 1,300 active | AID 2187;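 active = inhibition of the VIM-2 beta-lactamase enzyme above about 11% from the earlier first-round screen, limit read from the data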;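 also: 0% = VIM-2 with DMSO and 100% = buffer wells without enzyme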
The depositor's hits bear a star; . = no result shown.

SMILES	ATG4B inhibitor	HKDC1 inh	IMP-1 inh-1	PvdQ acylase	VIM-2 inhibitor	beta cell repl	others
CCn1nc(-c2ccccc2)nc2c(=O)n(C)c(=O)nc1-2	80*	-83	-1	14	1	-5
COC(=O)C1C=C2c3cccc4[nH]cc(c34)CC2N(C)C1 (centres undefined)	.	.	6.8*	.	6	0
CCOC(=O)c1c(C)n(Cc2ccco2)c2ccc(OC)cc12	-2	-1	-2	-6	0	-2
CN(C)c1cccc2c(C#N)ccc(N(C)C)c12	9	2	-4	-15	5	1
Cc1cc(OCC(=O)N[C@H](C(=O)O)c2ccccc2)c2c3c(c(=O)oc2c1)CCC3	-32	2	-2	-1	17*	0	IMP-1 inh-2=-3;VIM-2 FRET ctr=26*;TEM-1 counter=-7;VIM-2 confirm 2=21*
CN1C(=O)/C(=C/c2ccc(Cl)s2)C(=O)NC1=S	4	5	9.7*	-13	2	.
CCOc1ccc(N=C2SCCCN2C)cc1	3	-8	-3	-1	-3	-1
CCC1(c2ccccc2)C(=O)NC(=O)NC1=O	1	-2	.	-4	.	-3
CCOC(=O)c1ccc(NC(=O)c2c(O)[nH]c(=O)[nH]c2=O)cc1	-7	-4	78*	-9	59*	-2
CCOc1ccc(NC(=O)c2c(O)[nH]c(=O)[nH]c2=O)cc1	1	2	.	-11	.	2
COc1ccc(/C=C2\C(=O)NC(=S)N(C)C2=O)cc1C	56*	36*	2	-4	2	1
Cc1cc(OCC(=O)O)c2c3c(c(=O)oc2c1)CCCC3	3	3	-1	8	4	-1
O=C(NC1CN2CCC1CC2)c1cc(Cl)c([N+](=O)[O-])c2nc[nH]c12 (centres undefined)	-6	8	-2	-7	10*	-2
O=C1NC(=O)C(CCc2ccncc2)(c2ccccc2)C(=O)N1	6	1	6.1*	-18	-5	-2
Cc1cc(OCC(=O)N2CCC(C(N)=O)CC2)c2c3c(c(=O)oc2c1)CCCC3	-22	-3	-3	-8	8.6*	0
C[C@]12CC[C@@H]3c4ccc(O)c(O)c4CC[C@H]3[C@@H]1CC[C@@H]2O	3	1	14*	-4	1	-8
Cn1cc(C(=O)Cc2ccccc2)c2ccccc21	-7	-13	-2	-15	-1	-2
NP(=O)(Oc1ccc(Cl)cc1)Oc1ccc(Cl)cc1	16	-7	7.7*	-4	-3	0
O=P(O)(O)Cc1c(Cl)cccc1Cl	5	-1	0	-13	12*	-2
Nc1ccnn1C1CCNCC1	3	5	25*	-14	-1	1
NC(=O)c1c(NC(=O)c2ccc(S(=O)(=O)N(CCCl)CCCl)cc2)sc2c1CCCCC2	6	10	-1	-11	-2	.
O=S(=O)(NC1CN2CCC1CC2)c1ccc(Cl)cc1 (centres undefined)	-1	-5	-5	9	-3	0
COc1ccc(CCC(=O)N2CCC3(CC2)OCCO3)cc1	17	-3	-1	0	-1	-2
CC(=NCCCn1ccnc1)c1c(O)n(-c2ccccc2)c(=O)[nH]c1=O	-5	-8	-4	3	-2	-3
CN1CCC(n2nccc2N)CC1	-9	2	2	-7	1	0
SMILES	ATG4B inhibitor	HKDC1 inh	IMP-1 inh-1	PvdQ acylase	VIM-2 inhibitor	beta cell repl	others
CN1CCN(c2ccc(NC(=O)Oc3ccccc3)cc2)CC1	-10	0	-5	4	29*	-2	IMP-1 inh-2=-5;VIM-2 FRET ctr=-4;TEM-1 counter=-6;VIM-2 confirm 2=24*
CCOC(=O)c1c(C)n(CCN2CCN(C)CC2)c2ccc(OC)cc12	-9	0	-1	-16	61*	2	IMP-1 inh-2=0;VIM-2 FRET ctr=2;TEM-1 counter=0;VIM-2 confirm 2=80*
CCCC(C)C1(CC)C(=O)NC(=O)N=C1N (centres undefined)	-6	-1	-3	-13	-4	6
Cc1cc(OCC(=O)NC(Cc2ccc(Cl)cc2)C(=O)O)c2c3c(c(=O)oc2c1)CCC3 (centres undefined)	4	5	-1	-13	19*	-3	IMP-1 inh-2=-4;VIM-2 FRET ctr=33*;TEM-1 counter=-7;VIM-2 confirm 2=19*
c1ccc2[nH]c(CCNC3CCCCC3)nc2c1	6	-1	-2	-19	-3	3
CCn1cc(CN2CCCC(C(=O)c3sccc3C)C2)cn1 (centres undefined)	-1	-5	-3	-9	-3	-3
C=CCn1c(O)c(C(C)=NCCCn2ccnc2)c(=O)[nH]c1=O	-7	0	-2	-4	58*	-2	IMP-1 inh-2=-3;VIM-2 FRET ctr=-2;TEM-1 counter=-6;VIM-2 confirm 2=78*
O=Cc1cn(Cc2c(F)cccc2Cl)nc1-c1ccccc1	23	2	.	2	.	1
C[C@H]1C(=O)O[C@@H]2CCN3CC=C(COC(=O)[C@](C)(O)[C@]1(C)O)[C@H]23	14	2	.	-8	.	1
CCC(=O)OC1CCC2C3CCC4CC(=O)C=CC4(C)C3CCC12C (centres undefined)	-6	14	.	20	.	.
COc1ccc(/C=N\N=C(N)N)cc1	-10	-8	-2	-13	0	3
O=C(C[N+]12CCN(CC1)CC2)NCCc1ccc(Cl)cc1Cl	1	-7	-1	0	-5	-1
Cc1cc(OC(C)C(=O)NCc2cccnc2)c2c3c(c(=O)oc2c1)CCC3 (centres undefined)	-6	-1	-3	-16	8.4*	1
O=C1NC(=O)C(=Cc2ccc(-c3ccc(S(=O)(=O)N4CCOCC4)cc3)o2)C(=O)N1	6	8	5.4*	-13	-1	0
O=C(O)C(Br)CBr (centres undefined)	-1	-7	.	-8	.	-1
Cc1cc(OCC(=O)N[C@@H](Cc2ccccc2)C(=O)O)c2c3c(c(=O)oc2c1)CCC3	2	6	-3	15	2	-2
O=c1[nH]c(O)c(/C=C2/C=CC(c3cc(Cl)ccc3Cl)=N2)c(=O)[nH]1	5	40*	-3	1	-1	-6
